# An excerpt weighted towards active compounds, which were near 2.3% of everything screened.
# TRPC6 inh: inhibitors of mouse TRPC6 channel | B-score at 10 µM | AID 2553 | 1.1% of 310,000 active | Q61143 | HEK293-TRPC6, membrane potential dye, ACh-evoked depolarization; stronger effect = lower value;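 active = B-score under library mean minus 3 SD, initial fluorescence not abnormally high, positive integrated signal ratio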;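 note: B-score derived from integrated fluorescence ratio over the kinetic read; more negative B-score means stronger inhibition of depolarization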
# TRPC6 activator: mouse TRPC6 channel activation | Q61143 | HEK293-TRPC6 membrane potential dye fluorescence; stronger effect = higher value | B-score at 10 µM | 0.13% of 310,000 active;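 active = B-score of the integrated fluorescence ratio above library mean plus 3 SD, and starting fluorescence ratio within library mean plus 5 SD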;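 note: higher score means more depolarization so channel activation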
# TRPC4 act: TRPC4 (mouse) channel activation; Q9QUQ5; HEK293 TRPC4beta/mu-opioid, Fluo4 calcium fluorescence; stronger effect = higher value; B-score at 10 µM; 0.49% of 310,000 active; AID 2237;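 active = B-score above 5 SD of library B-scores, and initial fluorescence ratio not above library mean plus 5 SD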;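 note: positive B-score marks a calcium rise read as TRPC4 activation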
# Target sequence (Q9QUQ5 whole entry, looked up): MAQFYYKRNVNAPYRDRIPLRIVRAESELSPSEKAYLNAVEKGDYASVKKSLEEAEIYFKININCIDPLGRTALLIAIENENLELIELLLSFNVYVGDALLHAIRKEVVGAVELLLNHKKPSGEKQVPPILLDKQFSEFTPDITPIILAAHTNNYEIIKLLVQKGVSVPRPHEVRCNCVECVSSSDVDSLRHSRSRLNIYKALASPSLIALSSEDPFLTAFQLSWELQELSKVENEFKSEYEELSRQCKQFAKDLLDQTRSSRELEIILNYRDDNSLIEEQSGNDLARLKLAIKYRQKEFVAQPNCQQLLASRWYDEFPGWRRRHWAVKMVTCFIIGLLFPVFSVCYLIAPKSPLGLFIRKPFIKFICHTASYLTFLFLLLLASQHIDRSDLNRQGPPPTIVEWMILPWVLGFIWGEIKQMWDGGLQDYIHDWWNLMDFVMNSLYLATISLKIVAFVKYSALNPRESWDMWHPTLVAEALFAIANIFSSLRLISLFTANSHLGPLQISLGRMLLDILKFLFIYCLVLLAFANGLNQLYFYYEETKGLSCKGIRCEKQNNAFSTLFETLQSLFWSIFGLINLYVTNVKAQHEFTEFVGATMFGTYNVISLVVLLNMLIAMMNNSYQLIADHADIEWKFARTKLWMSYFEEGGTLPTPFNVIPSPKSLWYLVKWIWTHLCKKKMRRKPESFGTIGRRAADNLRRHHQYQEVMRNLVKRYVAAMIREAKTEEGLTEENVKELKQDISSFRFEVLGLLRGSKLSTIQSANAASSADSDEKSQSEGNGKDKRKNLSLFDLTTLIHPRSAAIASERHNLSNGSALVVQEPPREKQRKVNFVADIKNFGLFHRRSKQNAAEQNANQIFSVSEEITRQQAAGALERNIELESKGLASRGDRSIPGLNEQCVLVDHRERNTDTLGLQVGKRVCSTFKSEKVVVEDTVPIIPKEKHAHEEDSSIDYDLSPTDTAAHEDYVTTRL
#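 Assay system: HEK293 stable line with TRPC4beta plus mu-opioid receptor; schedule: 45 min room-temperature Fluo4 loading, 110 s read; technique: kinetic Fluo4 calcium fluorescence; evaluation: integrated baseline-normalised fluorescence ratio, converted to per-well B score; controls: buffer (low) and maximal DAMGO (high)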
# TRPC4 PAM: allosterically enhances the mouse TRPC4 cation channel; HEK293 TRPC4beta/mu-opioid, DAMGO EC20, Fluo-4 Ca2+ flux; stronger effect = higher value; B-score at 10 µM; 0.42% of 310,000 active; AID 2227;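 active = B-score of calcium response area above 5 SD of library B-scores, with initial fluorescence ratio within 5 SD of library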;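 note: B-score of integrated fluorescence ratio over time as area under calcium response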
# TRPC4 block: blocks the mouse TRPC4 cation channel; Q9QUQ5; HEK293 TRPC4beta/mu-opioid, DAMGO-evoked Fluo4 calcium flux; stronger effect = lower value; B-score at 10 µM; 0.39% of 300,000 active;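 active = B-score over 3 SD under the library average, no early fluorescence shift, positive overall ratio signal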
#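 Assay system: HEK293 cells with stable TRPC4beta plus mu-opioid receptor expression; Probe or stimulus: DAMGO in two steps, submaximal then maximal; Dosing: single-point compound dosing; Measured by: Fluo4 calcium-dye fluorescence, kinetic read; Read-out basis: B score from integrated Fluo4 fluorescence ratio.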
# TRPC4 spec 2: second check of whether TRPC6 inhibitors also affect mouse TRPC4 | HEK293 TRPC4/MOR, membrane potential dye fluorescence; channel activated by saturating DAMGO dose | shares compounds with TRPC6 inh | 42% of 920 active | inhibition, % at 10 µM | AID 2776;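 active = compounds whose fluorescence signal differed from control wells by over 3 SD, either direction, in both duplicate plates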
# TRPC4 spec: mouse TRPC4 off-target activity of TRPC6 inhibitors. shares compounds with TRPC6 inh. HEK293 TRPC4/mu-opioid, membrane potential fluorescence. activity change, negative = inhibition, % at 10 µM. 61% of 920 active;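 active = rise or fall in signal beyond 3 SD of buffer-only wells in both replicate plates, either sign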;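 note: integrated kinetic ratio of fluorescence range over baseline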
# HEK293 MPD ctr 2-1: second check of TRPC6 inhibitor effects in parental HEK293 cells; shares compounds with TRPC6 inh; 31% of 920 active; parental HEK293 membrane potential dye fluorescence; maximal acetylcholine challenge after compound addition; signal change vs control, % at 10 µM;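 active = membrane potential signal moving either way by over 3 SD of the maximum-effect control, in both duplicate plates, meaning non-specific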
# HEK293 MPD ctr-1: parental HEK293 nonspecific activity of TRPC6 inhibitors; shares compounds with TRPC6 inh; membrane potential signal change, % at 10 µM; 60% of 920 active; parental HEK293 membrane potential dye fluorescence; AID 2780;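 active = membrane potential signal shifting up or down by more than 3 SD of buffer-only wells, on both duplicate plates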
# HEK293 MPD ctr-2: counter-screen for TRPC6 modulators: effect in parental HEK293 cells; shares compounds with TRPC6 inh; membrane potential dye fluorescence; membrane potential signal change, % at 10 µM; 51% of 2,400 active; AID 488924;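 active = membrane potential signal moves up or down beyond 5 SD from buffer-only wells, on both duplicate plates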
# HEK293 MPD ctr 2-2: parental HEK293 nonspecific activity of TRPC6 modulators, second screen | membrane potential dye fluorescence; after compound, maximal acetylcholine stimulation | shares compounds with TRPC6 inh | 14% of 2,400 active | inhibition, % at 10 µM;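 active = membrane potential signal drops by more than 5 SD from the mean control signal, in both duplicate plates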;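 note: plate controls were acetylcholine ECmax control wells for no effect and buffer only wells for full effect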
# TRPC4 ctr mod: selectivity of TRPC6 modulators against mouse TRPC4. HEK293 TRPC4/mu-opioid, membrane potential fluorescence. shares compounds with TRPC6 inh. percent change from control (negative = decrease, positive = increase), % at 10 µM. 69% of 2,400 active;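 active = membrane potential signal moved up or down beyond 5 SD of buffer control wells, in both duplicate plates, actives on both sides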;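 note: plate controls were assay buffer wells for no effect and DAMGO maximal-effect wells for full effect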
# TRPC4 ctr inh 2: mouse TRPC4 off-target activity of TRPC6 modulators, second screen | inhibition, % at 10 µM | 55% of 2,400 active | shares compounds with TRPC6 inh | HEK293 TRPC4/mu-opioid, membrane potential dye fluorescence; stimulated with maximal-effect DAMGO;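 active = drop in membrane potential signal beyond 5 SD of the control wells in both duplicate plates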;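 note: TRPC4 counter screen for TRPC6 hits run under conditions tuned for TRPC6 not TRPC4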
# TRPC6 block conf: mouse TRPC6 inhibitor confirmation; shares compounds with TRPC6 inh; HEK293-TRPC6, membrane potential dye, ACh-evoked depolarization; inhibition, % at 10 µM; 43% of 3,300 active;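 active = fluorescence ratio falls more than 5 SD below the full-stimulation control mean, in both duplicate runs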;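 note: integrated fluorescence ratio of peak minus minimum over baseline after agonist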
# TRPC6 act conf: confirmation of mouse TRPC6 activators; HEK293-TRPC6 membrane potential dye fluorescence, FDSS; AID 488961; shares compounds with TRPC6 inh; activation, % at 10 µM; 11% of 2,800 active;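 active = ratio signal rise beyond 5 SD above unstimulated control wells' mean, seen in both duplicate runs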;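 note: plate controls were buffer EC0 wells for no effect and acetylcholine ECmax response for full effect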
# * marks the source's active call; other numbers are inactive results; i = inactive; . = no result shown.
SMILES,TRPC6 inh,TRPC6 activator,TRPC4 act,TRPC4 PAM,TRPC4 block,HEK293 MPD ctr-2,HEK293 MPD ctr 2-2,TRPC4 ctr mod,TRPC4 ctr inh 2,TRPC6 block conf,TRPC6 act conf,others
CC1(C)CC(=O)c2c(O)cc(O)cc2O1,i,i,i,i,i,.,.,.,.,.,.,
O=c1[nH]c2ccc(S(=O)(=O)N3CCN(c4ccccc4F)CC3)cc2s1,-8*,i,i,i,i,.,.,.,.,i,i,TRPC4 spec 2=i;TRPC4 spec=0.3%*;HEK293 MPD ctr 2-1=226%*;HEK293 MPD ctr-1=i
CCOC(=O)c1c(-c2cccc([N+](=O)[O-])c2)csc1N,i,i,i,i,i,.,.,.,.,.,.,
O=C(/C=C1\NCC2c3ccccc3CCN2C1=O)c1ccccc1 (stereo not drawn),-6.1*,i,i,i,i,171%*,i,14%*,i,72%*,.,
C=CCOC(=O)C1=C(C)N(C)C(=O)NC1c1cc2c(cc1Br)OCO2 (stereo not drawn),-5.4*,i,i,i,i,i,i,i,i,i,i,
O=C(COc1ccccc1)NC1CCCCC1,i,i,i,i,i,.,.,.,.,.,.,
CCCCN(C)CCCNC(=O)CN1C(=O)COc2ccc(S(=O)(=O)N3CCOCC3)cc21,-5.4*,i,i,i,i,i,i,i,i,i,i,
CCOC(=O)c1[nH]c2ccccc2c1CCCN1C(=O)c2ccccc2C1=O,-6.9*,i,i,i,i,.,.,.,.,i,i,TRPC4 spec 2=i;TRPC4 spec=i;HEK293 MPD ctr 2-1=i;HEK293 MPD ctr-1=i
CCC(=O)N1CCCc2cc(S(=O)(=O)CCC(=O)Nc3ccccc3C)ccc21,i,i,i,i,i,.,.,.,.,.,.,
Cc1cc(=O)oc2c(C)c(OCC(=O)NCCCN3CCCC3=O)ccc12,-5.2*,i,i,i,i,-192%*,i,-28%*,i,i,i,
CCCC(=O)Nc1cccc2c1CCCC2,i,i,i,i,i,.,.,.,.,.,.,
Cc1c(O)c(CN(C)C)cc2c1oc(=O)c1ccccc12,-5.2*,i,i,i,i,-126%*,i,-28%*,i,i,i,
CCOC(=O)c1ccc(NC(=O)C2C3CCCCC32)cc1 (stereo not drawn),i,i,i,i,i,.,.,.,.,.,.,
COCCN(Cc1cc2ccc(C)cc2[nH]c1=O)S(=O)(=O)c1ccccc1,i,i,i,i,i,.,.,.,.,.,.,
COC(=O)c1ccc(/C=N/OCC(=O)NC2CCCC(C)C2C)cc1 (stereo not drawn),i,i,i,i,i,.,.,.,.,.,.,
CCOC(=O)N1CCC(N2CCN(C3CCCC3)C(CCO)C2)CC1 (stereo not drawn),-8.2*,i,i,i,i,.,.,.,.,i,i,TRPC4 spec 2=i;TRPC4 spec=i;HEK293 MPD ctr 2-1=i;HEK293 MPD ctr-1=i
CC(=O)Nc1cccc2c1C(=O)N(c1ccc(OC(C)=O)cc1)C2=O,i,i,i,i,i,.,.,.,.,.,.,
Cc1ccccc1OCCCCN1CCCCC1,i,i,i,i,i,.,.,.,.,.,.,
CN1CCN(c2ccc(Cl)cc2NC(=O)c2cccc(S(=O)(=O)N(C)C)c2)CC1,-5.3*,i,i,i,i,i,i,i,34%*,i,i,
CCN(CC1CCCO1)C(=O)c1cc(COc2ccccc2SC)on1 (stereo not drawn),i,i,i,i,i,.,.,.,.,.,.,
Cc1c(Cl)c(C(=O)N2CCCCCC2)nn1C,i,i,i,i,i,.,.,.,.,.,.,
COc1ccc(CC(=O)NNC(=O)c2ccncc2)cc1,i,i,i,i,i,.,.,.,.,.,.,
Cc1ccc(NC(=O)COC(=O)c2ccc(=O)n(Cc3ccccc3)n2)cc1F,i,i,i,i,i,.,.,.,.,.,.,
COc1ccccc1C1C(C(=O)c2ccco2)=C(O)C(=O)N1c1cc(C)on1 (stereo not drawn),i,i,i,i,i,.,.,.,.,.,.,
Cc1cc(C)c2sc(N(CCCN(C)C)C(=O)c3ccc(Br)s3)nc2c1,-9.6*,i,i,i,i,.,.,.,.,78%*,i,TRPC4 spec 2=35%*;TRPC4 spec=-17%*;HEK293 MPD ctr 2-1=i;HEK293 MPD ctr-1=i
Cc1nc2cc(C(F)(F)F)ccc2n1C1CCN(CC(=O)N2CCCC2)CC1,i,i,i,i,i,.,.,.,.,.,.,
COCCCN(Cc1ccco1)C(=O)Cn1ncc2c([nH]c3ccccc32)c1=O,i,i,i,i,i,.,.,.,.,.,.,
CC(OC(=O)c1cc(S(=O)(=O)N(C)C)ccc1N1CCCC1)C(=O)NCc1ccccc1 (stereo not drawn),i,i,i,i,i,.,.,.,.,.,.,
Cc1cccc(C)c1Nc1c(-c2ccc(N3CCOCC3)cc2)nc2ncccn12,-8*,i,i,i,i,-123%*,56%*,-28%*,97%*,76%*,i,

# Source: PubChem BioAssay (Johns Hopkins Ion Channel Center)
